Data as given in ChEMBL document CHEMBL1122109, “Monophenolic octahydrobenzo[f]quinolines: central dopamine- and serotonin-receptor stimulating activity” (1982).
The source made the active and inactive calls. The rule behind the calls is not given here.

What was measured:
Rattus norvegicus [1] = test: ED50 value was measured as dose required to produce a half-maximal reduction of Dopa accumulation in limbic area of reserpinized rat brain; Maximal reduction of Dopa could not be obtained. 40% reduction from control level at 12500 nmol/Kg; format: functional, organism-based
Rattus norvegicus [2] = test: ED50 value was measured as dose required to produce a half-maximal reduction of Dopa accumulation in the striatum of reserpinized rat brain; Maximal reduction of Dopa could not be obtained. 60% reduction from control level at 12500 nmol/Kg; format: functional, organism-based
Rattus norvegicus [3] = test: Percent reduction of hemispheres in cortex was measured in the brain of reserpinized rats.*: No significant effect at doses approximately 40 times the ED50; IA is Inactive at 45000 nmol/kg; format: functional, organism-based
Rattus norvegicus [4] = test: ED50 value was measured as dose required to produce a half-maximal reduction of Serotonin (5-HTP) accumulation in striatum of reserpinized rat brain; I is Inactive at 45000 nmol/kg; format: functional, organism-based
Rattus norvegicus [5] = test: ED50 value was measured as dose required to produce a half-maximal reduction of Serotonin (5-HTP) accumulation in limbic area of reserpinized rat brain; I is Inactive at 45000 nmol/kg; format: functional, organism-based
Rattus norvegicus [6] = species: Rattus norvegicus; test: ED50 value was measured as dose required to produce a half-maximal reduction of Serotonin (5-HTP) accumulation in striatum of reserpinized rat brain; format: functional
Rattus norvegicus [7] = species: Rattus norvegicus; test: ED50 value was measured as dose required to produce a half-maximal reduction of Serotonin (5-HTP) accumulation in limbic area of reserpinized rat brain; format: functional
Rattus norvegicus [8] = species: Rattus norvegicus; test: Percent reduction of hemispheres in cortex was measured in the brain of reserpinized rats.*: No significant effect at doses approximately 40 times the ED50; format: functional
Rattus norvegicus [9] = species: Rattus norvegicus; test: ED50 for 5-HTP in cortex hemispheres was measured in the brain of reserpinized rats.
Rattus norvegicus [10] = species: Rattus norvegicus; test: ED50 value was measured as dose required to produce a half-maximal reduction of Dopa accumulation in limbic area of reserpinized rat brain; I is Inactive, no significant effect at doses approximately 40 times the ED50 for Dopa accumulation; format: functional, organism-based
Rattus norvegicus [11] = species: Rattus norvegicus; test: ED50 value was measured as dose required to produce a half-maximal reduction of Dopa accumulation in the striatum of reserpinized rat brain; I is Inactive, no significant effect at doses approximately 40 times the ED50 for Dopa accumulation; format: functional, organism-based
Rattus norvegicus [12] = species: Rattus norvegicus; test: ED50 value was measured as dose required to produce a half-maximal reduction of Dopa accumulation in the striatum of reserpinized rat brain.; format: functional
Rattus norvegicus [13] = species: Rattus norvegicus; test: ED50 value was measured as dose required to produce a half-maximal reduction of Serotonin (5-HTP) accumulation in striatum of reserpinized rat brain; I is Inactive, no significant effect at doses approximately 40 times the ED50 for Dopa accumulation; format: functional, organism-based
Rattus norvegicus [14] = species: Rattus norvegicus; test: ED50 value was measured as dose required to produce a half-maximal reduction of Dopa accumulation in limbic area of reserpinized rat brain.; format: functional
Rattus norvegicus [15] = species: Rattus norvegicus; test: Percent reduction of hemispheres in cortex was measured in the brain of reserpinized rats; I is Inactive, no significant effect at doses approximately 40 times the ED50 for Dopa accumulation; format: functional, organism-based
Rattus norvegicus [16] = species: Rattus norvegicus; test: ED50 value was measured as dose required to produce a half-maximal reduction of Serotonin (5-HTP) accumulation in limbic area of reserpinized rat brain; I is Inactive, no significant effect at doses approximately 40 times the ED50 for Dopa accumulation; format: functional, organism-based
Rattus norvegicus [17] = test: ED50 value was measured as dose required to produce a half-maximal reduction of Dopa accumulation in limbic area of reserpinized rat brain; I is Inactive at 500 nmol/kg; format: functional, organism-based
Rattus norvegicus [18] = test: ED50 value was measured as dose required to produce a half-maximal reduction of Dopa accumulation in the striatum of reserpinized rat brain; I is Inactive at 500 nmol/kg; format: functional, organism-based
Rattus norvegicus [19] = species: Rattus norvegicus; test: Motor activity was measured in the reserpinized rats as counts/60 min.; format: functional
In short: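 Male Sprague-Dawley rats (200-300 g) received reserpine 10 mg/kg ip 6 h before testing and DL-α-methyl-p-tyrosine methyl ester HCl 250 mg/kg ip 1 h before. Test drug was given sc in the neck: trans derivatives at 1 mg/kg (3100 nmol/kg), cis at 10 mg/kg (31000 nmol/kg), n = 4. Rats were placed singly in motility meters immediately and activity recorded for 60 min; means ± SEM.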

Rattus norvegicus [20] = species: Rattus norvegicus; test: ED50 value was measured as dose required to produce a half-maximal reduction of Dopa accumulation in the striatum of reserpinized rat brain; I is Inactive, no significant effect at doses approximately 10 times the ED50 for Dopa accumulation; format: functional, organism-based
Rattus norvegicus [21] = species: Rattus norvegicus; test: ED50 value was measured as dose required to produce a half-maximal reduction of Dopa accumulation in limbic area of reserpinized rat brain; I is Inactive, no significant effect at doses approximately 10 times the ED50 for Dopa accumulation; format: functional, organism-based
Rattus norvegicus [22] = species: Rattus norvegicus; test: Percent reduction of hemispheres in cortex was measured in the brain of reserpinized rats.*: No significant effect at doses approximately 40 times the ED50; I is Inactive, no significant effect at doses approximately 40 times the ED50 for Dopa ac cumulation; format: functional, organism-based
Rattus norvegicus [23] = test: Percent reduction of hemispheres in cortex was measured in the brain of reserpinized rats; I is Inactive at 11300 nmol/Kg; format: functional, organism-based
Rattus norvegicus [24] = test: ED50 value was measured as dose required to produce a half-maximal reduction of Serotonin (5-HTP) accumulation in limbic area of reserpinized rat brain; I is Inactive at 11300 nmol/Kg; format: functional, organism-based
Rattus norvegicus [25] = test: ED50 value was measured as dose required to produce a half-maximal reduction of Serotonin (5-HTP) accumulation in striatum of reserpinized rat brain; I is Inactive at 11300 nmol/Kg; format: functional, organism-based
Rattus norvegicus [26] = test: ED50 value was measured as dose required to produce a half-maximal reduction of Serotonin (5-HTP) accumulation in limbic area of reserpinized rat brain; I is Inactive at 2800 nmol/kg; format: functional, organism-based
Rattus norvegicus [27] = test: Percent reduction of hemispheres in cortex was measured in the brain of reserpinized rats; I is Inactive at 2800 nmol/kg; format: functional, organism-based
Rattus norvegicus [28] = species: Rattus norvegicus; test: ED50 value was measured as dose required to produce a half-maximal reduction of Serotonin (5-HTP) accumulation in limbic area of reserpinized rat brain; I is Inactive, no significant effect at doses approximately 10 times the ED50 for Dopa accumulation; format: functional, organism-based
Rattus norvegicus [29] = species: Rattus norvegicus; test: Percent reduction of hemispheres in cortex was measured in the brain of reserpinized rats; I is Inactive, no significant effect at doses approximately 10 times the ED50 for Dopa accumulation; format: functional, organism-based
Rattus norvegicus [30] = test: ED50 value was measured as dose required to produce a half-maximal reduction of Dopa accumulation in limbic area of reserpinized rat brain; I is Inactive at 2800 nmol/kg; format: functional, organism-based
Rattus norvegicus [31] = species: Rattus norvegicus; test: ED50 value was measured as dose required to produce a half-maximal reduction of Serotonin (5-HTP) accumulation in striatum of reserpinized rat brain; I is Inactive, no significant effect at doses approximately 10 times the ED50 for Dopa accumulation; format: functional, organism-based
Rattus norvegicus [32] = test: ED50 value was measured as dose required to produce a half-maximal reduction of Dopa accumulation in the striatum of reserpinized rat brain; I is Inactive at 2800 nmol/kg; format: functional, organism-based
Rattus norvegicus [33] = test: ED50 value was measured as dose required to produce a half-maximal reduction of Serotonin (5-HTP) accumulation in striatum of reserpinized rat brain; I is Inactive at 2800 nmol/kg; format: functional, organism-based
[34] = Rattus norvegicus, Striatum, read-out: ED50
[35] = Rattus norvegicus, Brain, read-out: ED50

Row | Compound | ED50 (Rattus norvegicus [12]; [34]) [µmol/kg] | ED50 (Rattus norvegicus [13]) | ED50 (Rattus norvegicus [14]; [35]) [µmol/kg] | Hemispheres reduction (Rattus norvegicus [15]) | ED50 (Rattus norvegicus [16]) | Motor activity (Rattus norvegicus [19]) | further results
1 | CCCN1CCCC2c3cccc(O)c3CCC21 (stereo in doubt; 6) [listing 1 of 2 here] |  |  |  |  |  |  | ED50 (Rattus norvegicus [1]): Weak activity; ED50 (Rattus norvegicus [2]): Weak activity; Hemispheres reduction (Rattus norvegicus [3]): inactive; ED50 (Rattus norvegicus [4]): inactive; ED50 (Rattus norvegicus [5]): inactive
2 | CCCN1CCCC2c3c(O)cccc3CCC21 (stereo in doubt; 18) [listing 1 of 2 here] |  |  |  |  |  |  | ED50 (Rattus norvegicus [6]): 180 nM/kg; ED50 (Rattus norvegicus [7]): 230 nM/kg; Hemispheres reduction (Rattus norvegicus [8]): 160
3 | CCCN(CCC)C1CCc2cccc(O)c2C1 (configuration not stated) [8-OH-DPAT] |  |  |  |  |  |  | ED50 (Rattus norvegicus [6]; [34]): 0.045 µmol/kg; ED50 (Rattus norvegicus [9]): 68 nmol/kg; ED50 (Rattus norvegicus [7]; [35]): 0.048 µmol/kg; ED50 (Rattus norvegicus [10]): inactive; ED50 (Rattus norvegicus [11]): inactive
4 | CCCN1CCCC(c2cccc(O)c2)C1 (configuration not stated) | 3.6 | inactive | 3.6 | inactive | inactive |  | 
5 | CCCN1CCCC2c3cccc(O)c3CCC21 (stereo in doubt; 7) [listing 1 of 2 here] |  | inactive |  | inactive | inactive |  | 
6 | CCCN1CCCC2c3c(O)cccc3CCC21 (stereo in doubt; 18) [listing 2 of 2 here] |  |  |  |  |  |  | ED50 (Rattus norvegicus [17]): inactive; ED50 (Rattus norvegicus [18]): inactive
7 | CCCN1CCCC2c3cccc(O)c3CCC21 (stereo in doubt; 6) [listing 2 of 2 here] |  |  |  |  |  | 17 | 
8 | CCCN1CCCC2c3c(O)cccc3CCC21 (stereo in doubt; 17) [listing 1 of 2 here] |  |  |  |  |  |  | ED50 (Rattus norvegicus [20]): inactive; ED50 (Rattus norvegicus [21]): inactive
9 | CCCN1CCCC2c3cc(O)ccc3CCC21 (stereo in doubt; 8) [listing 1 of 2 here] |  |  |  |  |  |  | ED50 (Rattus norvegicus [12]): 3400 nM/kg; ED50 (Rattus norvegicus [14]): 2000 nM/kg
10 | CN1CCc2cccc3c2[C@H]1Cc1ccc(O)c(O)c1-3 [APOMORPHINE] | 0.22 |  | 0.19 | inactive |  | 624 | 
11 | CCCN(CCC)C1CCc2c(O)cccc2C1 (configuration not stated) [5-OH-DPAT] | 0.009 | inactive | 0.011 | inactive | inactive | 688 | 
12 | CCCN(CCC)[C@@H]1CCc2ccc(O)cc2C1 | 0.17 |  | 0.18 |  |  |  | 
13 | CCCN1CCCC2c3c(O)cccc3CCC21 (stereo in doubt; 17) [listing 2 of 2 here] |  |  |  |  |  |  | ED50 (Rattus norvegicus [6]): 3400 nM/kg; ED50 (Rattus norvegicus [7]): 3400 nM/kg; Hemispheres reduction (Rattus norvegicus [8]): 4500
14 | CCCCN1CCCC2c3cccc(O)c3CCC21 (configuration not stated) | 0.07 | inactive | 0.08 |  | inactive | 418 | Hemispheres reduction (Rattus norvegicus [22]): inactive
15 | CCCN1CCCC2c3cc(O)ccc3CCC21 (stereo in doubt; 9) [listing 1 of 2 here] |  | inactive |  | inactive | inactive |  | 
16 | CCCN(CCC)C1CCc2ccc(O)cc2C1 (configuration not stated) | 0.03 | inactive | 0.027 | inactive | inactive |  | 
17 | CCCN1CCCC2c3cc(O)ccc3CCC21 (stereo in doubt; 8) [listing 2 of 2 here] |  |  |  |  |  |  | Hemispheres reduction (Rattus norvegicus [23]): inactive; ED50 (Rattus norvegicus [24]): inactive; ED50 (Rattus norvegicus [25]): inactive
18 | CCCN1CCCC2c3ccc(O)cc3CCC21 (configuration not stated) | 0.53 |  | 0.54 |  |  | 179 | ED50 (Rattus norvegicus [26]): inactive; Hemispheres reduction (Rattus norvegicus [27]): inactive; ED50 (Rattus norvegicus [28]): inactive; Hemispheres reduction (Rattus norvegicus [29]): inactive; ED50 (Rattus norvegicus [30]): inactive; ED50 (Rattus norvegicus [31]): inactive; ED50 (Rattus norvegicus [32]): inactive; ED50 (Rattus norvegicus [33]): inactive
19 | CCCN1CCCC2c3cc(O)ccc3CCC21 (stereo in doubt; 9) [listing 2 of 2 here] |  |  |  |  |  | 365 | ED50 (Rattus norvegicus [12]): 12 nM/kg; ED50 (Rattus norvegicus [14]): 8 nM/kg
20 | CCCN1CCCC2c3cccc(O)c3CCC21 (stereo in doubt; 7) [listing 2 of 2 here] | 0.13 |  | 0.13 |  |  | 327 | 
